Source: PubChem (several laboratories)
Yeast growth inh = yeast BB579 growth reduction in restrictive medium. S. cerevisiae BB579 growth, OD615, 48 h. inhibition, % at 10 µM. 140,000 compounds, 0.51% hits. AID 804;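 active = inhibition above a set limit, 3 SD over the mean compound inhibition, cut at about 44% in these data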
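Test system: Saccharomyces cerevisiae DeaD strain BB579, replicative lifespan model yeast | Buffer or medium: Restrictive CSMM-D medium | Doses: One dose, 10 µM compound with 0.25% DMSO | Incubation: 48 h exposure, 30 °C | Detection: Culture absorbance at 615 nm | Control set: Amphotericin B at 10 µg/mL as positive control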
Yeast life ext = extends the lifespan of yeast; S. cerevisiae growth with nicotinamide, OD615; deaD strain in restrictive glucose medium; inhibition of the nicotinamide effect, % at 10 µM; 130,000 compounds, 0.68% hits; AID 775;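 active = inhibition above a set limit, placed 3 SD over the median of all compounds, cut at about 26% in these data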;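 note: 0% = nicotinamide-treated wells and 100% = cells grown without nicotinamide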
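Assay system: engineered S. cerevisiae DeaD replicative-lifespan strain, galactose-grown log-phase cells; Buffer or medium: CSMM-D glucose medium, restrictive; Probe or stimulus: nicotinamide 1.5 mM; Compound: single dose 10 µM compound, 0.25% DMSO; Schedule: 4 h preincubation then 48 h treatment at 30 °C; Technique: OD615 measurement.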
INS promoter inh = TRM-6 insulin promoter activity inhibition; TRM-6 cells, insulin promoter-eGFP reporter, imaging; reporter expression induced with tamoxifen; inhibition, % at 2 µM; 130,000 compounds, 0.9% hits;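 active = inhibition above the mean plus 3 SD, with well images judged a real hit on visual review, cut at about 60% in these data, passing the limit was not always enough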
RAM inhibit = yeast RAM network inhibition; 190,000 compounds, 1.8% hits; inhibition, % at 50 µM; S. cerevisiae dse1pr::URA3 reporter, 5-FOA growth OD615, 2 d; analog-sensitive cbk1-as2 kinase mutant strain; AID 868;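 active = inhibition above a set limit, 3 SD over mean compound inhibition, cut at about 8.4% in these data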;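 note: 0% = DMSO-only wells with no growth and 100% = 10 µM 1-NA-PP1 full growth; inhibition rescues growth on 5-FOA so higher OD means more RAM inhibition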
Ins promoter up = MIN6 insulin promoter up-regulation; MIN6 insulin promoter-GFP reporter, high-content imaging; active compounds read high; z-score at 5 µM; 190,000 compounds, 0.3% hits; AID 1625;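 active = z-score above 3 at 5 µM with at least 500 cells counted in the well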
The depositor's hits bear a star. Rows were chosen to be rich in hits. Some 3.1% of all compounds tested hit in one or more screens of this group.

For CCCCNC(=S)N(Cc1ccco1)Cc1cc2cc3c(cc2[nH]c1=O)OCCO3 the results were Yeast growth inh -9.5, Yeast life ext 0.3, INS promoter inh -62.1, RAM inhibit 8.5* and Ins promoter up 1.62.
For O=C(Nc1ccccc1-c1nc2ccccc2[nH]1)c1ccc(S(=O)(=O)N2CCCCC2)cc1 the results were Yeast growth inh -28.7, Yeast life ext 42.0*, RAM inhibit 3.5 and Ins promoter up -1.34.
COc1ccc(-n2nnnc2SCC(=O)c2cc3ccccc3o2)cc1 was read as Yeast growth inh -42.3, Yeast life ext -16.5, INS promoter inh 6.5, RAM inhibit 8.5* and Ins promoter up -0.38.
For CC(C)c1noc2ncc(C(=O)c3cc(Cl)cc(Cl)c3O)cc12 the results were Yeast growth inh -22.1, Yeast life ext 64.3*, INS promoter inh -3.6, RAM inhibit -0.1 and Ins promoter up -1.57.
For CC1=C(C(=O)OCc2ccccc2)C(c2ccccc2-c2ccccc2)NC(=O)N1CCCCCC(=O)O (configuration not stated) the results were Yeast growth inh -59.8, Yeast life ext 11.1, INS promoter inh -100.0, RAM inhibit 3.5 and Ins promoter up -0.57.
C=CC(O)Cc1c(C)n[nH]c1C (configuration not stated) was read as Yeast growth inh -8.7, Yeast life ext -3.9, INS promoter inh 76.9*, RAM inhibit 1.6 and Ins promoter up -0.59.
For COc1ccc(S(=O)(=O)N[C@@H](C)C(=O)OCC(=O)Nc2cc3oc4ccccc4c3cc2OC)cc1 the results were Yeast growth inh -39.5, Yeast life ext -3.4, INS promoter inh 2.0, RAM inhibit 9.6* and Ins promoter up 0.02.
`CCCc1nc2ccccc2c(=O)n1-c1ccc(C(=O)OCC)cc1` gave INS promoter inh 52.4, RAM inhibit 2.8 and Ins promoter up -0.1.
COc1cc2c(cc1NC(=O)CSc1nccn1C)oc1ccccc12 was read as Yeast growth inh -27.4, Yeast life ext -5.0, INS promoter inh -23.3, RAM inhibit 0.0 and Ins promoter up 0.5.
Screening O=C(Nc1ccc(F)cc1F)c1c(C(F)(F)F)ccnc1Oc1ccccc1 returned Ins promoter up 0.5.
`Cc1ccc2[nH]c3c(=O)n(N)c(=O)[nH]c3c2c1` gave Ins promoter up -0.25.
Screening CCOc1ccccc1NC(=O)CCN(c1ccc(C)cc1)S(=O)(=O)c1ccccc1 returned Yeast growth inh -16.9, Yeast life ext -1.1, INS promoter inh 5.4, RAM inhibit 9.2* and Ins promoter up -1.02.
Screening CN(C)Cc1ccccc1COc1ccccc1 returned Yeast growth inh -34.6, Yeast life ext 6.0, INS promoter inh 27.3 and RAM inhibit 1.4.
Screening CCCCn1c(CN2CCN(c3cccc(Cl)c3)CC2)nc2c1c(=O)[nH]c(=O)n2C returned Yeast growth inh -31.8, INS promoter inh -43.8, RAM inhibit 2.2 and Ins promoter up -0.35.
CCOC(=O)c1ccc(NC(=O)C2CC(=O)N=C(N)S2)cc1 (configuration not stated) was read as RAM inhibit 1.1 and Ins promoter up 0.16.
For Cc1cc(=O)oc2cc(OCCSc3nnc(-c4ccccc4)o3)ccc12 the results were Yeast growth inh -7.3, Yeast life ext -3.1, INS promoter inh 5.6, RAM inhibit 10.7* and Ins promoter up 0.01.
For CC(=O)Nc1ccc(NC(=O)C(C)OC(=O)c2ccc(C)s2)cc1 (configuration not stated) the results were INS promoter inh 0.0, RAM inhibit 1.6 and Ins promoter up 0.12.
Screening Cc1ccsc1CNC1C2CC3CC(C2)CC1C3 (configuration not stated) returned RAM inhibit 0.4 and Ins promoter up -0.16.
`CC(C)NS(=O)(=O)c1ccc(OCC(=O)Nc2ccc(F)cc2F)cc1` gave Yeast growth inh -39.6, Yeast life ext 48.7*, INS promoter inh 26.7, RAM inhibit 2.2 and Ins promoter up -0.64.
`COc1ccc(C(=O)Nc2ccc([N+](=O)[O-])cn2)c(OC)c1` gave Yeast growth inh -19.1, Yeast life ext -3.4, INS promoter inh 8.8, RAM inhibit 2.6 and Ins promoter up -0.33.
For Cc1nn2c3ccccc3n(CCN3CCCCC3)c2nc1=O the results were Yeast growth inh -8.8, INS promoter inh -30.2, RAM inhibit 0.2 and Ins promoter up 0.05.
For COc1ccc(-n2c(SCC(=O)NC3CCCCC3)nc3ccsc3c2=O)cc1 the results were Yeast growth inh -35.0, Yeast life ext 1.1, INS promoter inh -2.6, RAM inhibit 9.1* and Ins promoter up -0.38.
For Cc1sc2nc(SCC(=O)NCc3ccco3)[nH]c(=O)c2c1C the results were Yeast growth inh -15.1, Yeast life ext -1.9, INS promoter inh 0.0, RAM inhibit 4.6 and Ins promoter up 0.07.
Screening CCC(/C=N/NC(=O)C(=O)N/N=C/C(CC)CC)CC returned Yeast growth inh -20.5, Yeast life ext 3.0, INS promoter inh 0.0, RAM inhibit 4.5 and Ins promoter up 0.05.
CCOC(=O)CCCc1ccc(/C(C)=N/NC(N)=S)cc1 was read as Ins promoter up 1.04.
For COc1ccc(S(=O)(=O)NCCSCc2ccccc2C)cc1Br the results were Yeast growth inh -42.5, Yeast life ext -4.9, INS promoter inh 31.4, RAM inhibit 9.9* and Ins promoter up 0.16.
CCCCSc1nc(C)[nH]c1[N+](=O)[O-] was read as Yeast growth inh -79.9, Yeast life ext 4.7, INS promoter inh 75.0* and RAM inhibit 1.0.
N#Cc1nc(Cc2cccc3ccccc23)oc1N1CCOCC1 was read as Yeast growth inh -10.4, Yeast life ext -10.4, INS promoter inh 16.1, RAM inhibit 0.6 and Ins promoter up -0.78.
For CC(CNC(=O)c1ccc2c(c1)OCO2)c1ccc([N+](=O)[O-])cc1 (configuration not stated) the results were RAM inhibit -0.5 and Ins promoter up 0.46.
Screening COc1cccc(/C=C/C(=O)OCC(=O)Nc2ccc(Cl)cn2)c1 returned RAM inhibit 4.3 and Ins promoter up 0.03.
`Cc1cc(=O)[nH]c(SCc2nc3ccccc3s2)n1` gave Yeast growth inh 45.5*, Yeast life ext -13.4, RAM inhibit 0.0 and Ins promoter up 2.08.
`C=CCn1c(SCCOc2ccc(OC)cc2)nnc1C(C)NC(=O)Cc1ccc(OC)cc1` (configuration not stated) gave Yeast growth inh -39.8, Yeast life ext -6.4, INS promoter inh -271.4, RAM inhibit -0.3 and Ins promoter up 4.23*.
COC(=O)c1ccncc1C(=O)Nc1ccc(F)cc1 was read as INS promoter inh 7.1, RAM inhibit 0.5 and Ins promoter up 0.05.
For CCCN(CCC)S(=O)(=O)c1ccc(Cl)c([N+](=O)[O-])c1 the results were RAM inhibit 0.4 and Ins promoter up 1.16.
For COC(=O)Cn1c2ccccc2c2nc(C)sc21 the results were Yeast growth inh 48.8*, Yeast life ext -13.1, INS promoter inh 4.5, RAM inhibit -0.2 and Ins promoter up -0.48.
O=C(COC(=O)C1CC2C=CC1C2)NCc1ccc(F)cc1 (configuration not stated) was read as Yeast growth inh -30.0, Yeast life ext 4.6 and RAM inhibit -0.8.
